# In ChEMBL document CHEMBL4406821, “Novel dual inhibitors targeting CDK4 and VEGFR2 synergistically suppressed cancer progression and angiogenesis” (Eur J Med Chem, 2019):
# Activity calls are given as the source filed them. No cut-off for these calls is given here.
# Experiments:
# [1] = molecular target: Tyrosine-protein kinase TXK (Homo sapiens) (UniProt P42681); test: Inhibition of recombinant human TXK (256 to end residues) at 1 uM using GEEPLYWSFPAKKK as substrate incubated for 40 mins in presence of [gamma-33P]-ATP by scintillation counting method relative to control
# Sequence of Tyrosine-protein kinase TXK (Homo sapiens) (P42681 whole entry): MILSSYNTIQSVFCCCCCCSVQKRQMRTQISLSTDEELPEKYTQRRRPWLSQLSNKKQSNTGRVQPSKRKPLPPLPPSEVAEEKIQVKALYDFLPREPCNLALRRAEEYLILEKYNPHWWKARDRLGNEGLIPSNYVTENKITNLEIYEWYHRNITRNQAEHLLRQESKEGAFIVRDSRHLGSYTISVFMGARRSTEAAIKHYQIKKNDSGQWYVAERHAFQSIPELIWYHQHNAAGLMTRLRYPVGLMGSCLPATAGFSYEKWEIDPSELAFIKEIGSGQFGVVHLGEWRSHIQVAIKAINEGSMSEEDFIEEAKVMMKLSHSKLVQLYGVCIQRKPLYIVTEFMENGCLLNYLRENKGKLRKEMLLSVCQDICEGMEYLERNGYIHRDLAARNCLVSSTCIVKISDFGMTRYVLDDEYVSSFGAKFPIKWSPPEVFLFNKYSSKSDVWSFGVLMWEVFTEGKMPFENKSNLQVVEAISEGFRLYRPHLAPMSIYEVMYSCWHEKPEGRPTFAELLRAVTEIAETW
# In short: (§1)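 Tested at a single 1 uM in an outsourced commercial kinase-profiling panel, read as percent inhibition. Each value is the mean of two independent experiments.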
# [2] = molecular target: Protein kinase C iota type (Homo sapiens) (UniProt P41743); test: Inhibition of recombinant human full length PKCiota at 1 uM using ERMRPRKRQGSVRRRV as substrate incubated for 40 mins in presence of [gamma-33P]-ATP by scintillation counting method relative to control
# Sequence of Protein kinase C iota type (Homo sapiens) (P41743 whole entry): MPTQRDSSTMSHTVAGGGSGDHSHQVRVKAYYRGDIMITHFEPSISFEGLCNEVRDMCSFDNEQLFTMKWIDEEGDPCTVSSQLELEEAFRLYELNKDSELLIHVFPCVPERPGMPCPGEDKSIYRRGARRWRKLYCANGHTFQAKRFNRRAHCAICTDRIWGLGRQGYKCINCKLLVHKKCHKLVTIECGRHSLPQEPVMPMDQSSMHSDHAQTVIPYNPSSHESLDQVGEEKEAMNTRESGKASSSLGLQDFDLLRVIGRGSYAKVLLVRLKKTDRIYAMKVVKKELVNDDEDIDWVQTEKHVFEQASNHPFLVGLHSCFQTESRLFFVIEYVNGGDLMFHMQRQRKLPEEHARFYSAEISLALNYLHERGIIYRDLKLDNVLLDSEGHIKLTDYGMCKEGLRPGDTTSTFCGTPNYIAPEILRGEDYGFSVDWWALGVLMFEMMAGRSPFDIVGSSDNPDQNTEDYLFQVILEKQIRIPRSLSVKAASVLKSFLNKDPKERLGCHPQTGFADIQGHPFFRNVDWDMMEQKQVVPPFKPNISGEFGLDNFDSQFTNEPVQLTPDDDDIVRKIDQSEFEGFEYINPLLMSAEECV
# [3] = molecular target: G protein-coupled receptor kinase 5 (Homo sapiens) (UniProt P34947); test: Inhibition of recombinant human full length GRK5 at 1 uM using casein as substrate incubated for 40 mins in presence of [gamma-33P]-ATP by scintillation counting method relative to control; in short: as §1
# Sequence of G protein-coupled receptor kinase 5 (Homo sapiens) (P34947 whole entry, looked up): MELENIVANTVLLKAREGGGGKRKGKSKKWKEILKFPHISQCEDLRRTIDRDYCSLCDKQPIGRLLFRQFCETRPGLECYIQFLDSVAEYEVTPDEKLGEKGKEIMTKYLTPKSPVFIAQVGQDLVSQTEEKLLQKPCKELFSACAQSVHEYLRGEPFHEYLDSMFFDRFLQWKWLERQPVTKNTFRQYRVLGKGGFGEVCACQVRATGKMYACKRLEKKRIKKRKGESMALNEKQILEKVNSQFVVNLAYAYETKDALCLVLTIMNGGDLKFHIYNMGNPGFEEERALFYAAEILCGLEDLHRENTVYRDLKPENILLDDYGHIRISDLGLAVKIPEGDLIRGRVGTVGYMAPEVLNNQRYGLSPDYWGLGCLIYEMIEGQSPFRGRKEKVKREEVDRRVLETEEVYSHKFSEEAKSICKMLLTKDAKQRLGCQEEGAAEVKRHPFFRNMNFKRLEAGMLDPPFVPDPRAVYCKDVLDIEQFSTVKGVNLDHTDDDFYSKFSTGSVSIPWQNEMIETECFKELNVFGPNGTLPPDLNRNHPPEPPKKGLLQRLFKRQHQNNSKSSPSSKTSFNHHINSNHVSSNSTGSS
# [4] = molecular target: 5'-AMP-activated protein kinase catalytic subunit alpha-1 (Homo sapiens) (UniProt Q13131); test: Inhibition of recombinant full length human AMPKalpha1 at 1 uM using AMARAASAAALAR as substrate incubated for 40 mins in presence of [gamma-33P]-ATP by scintillation counting method relative to control
# Sequence of 5'-AMP-activated protein kinase catalytic subunit alpha-1 (Homo sapiens) (Q13131 whole entry, looked up): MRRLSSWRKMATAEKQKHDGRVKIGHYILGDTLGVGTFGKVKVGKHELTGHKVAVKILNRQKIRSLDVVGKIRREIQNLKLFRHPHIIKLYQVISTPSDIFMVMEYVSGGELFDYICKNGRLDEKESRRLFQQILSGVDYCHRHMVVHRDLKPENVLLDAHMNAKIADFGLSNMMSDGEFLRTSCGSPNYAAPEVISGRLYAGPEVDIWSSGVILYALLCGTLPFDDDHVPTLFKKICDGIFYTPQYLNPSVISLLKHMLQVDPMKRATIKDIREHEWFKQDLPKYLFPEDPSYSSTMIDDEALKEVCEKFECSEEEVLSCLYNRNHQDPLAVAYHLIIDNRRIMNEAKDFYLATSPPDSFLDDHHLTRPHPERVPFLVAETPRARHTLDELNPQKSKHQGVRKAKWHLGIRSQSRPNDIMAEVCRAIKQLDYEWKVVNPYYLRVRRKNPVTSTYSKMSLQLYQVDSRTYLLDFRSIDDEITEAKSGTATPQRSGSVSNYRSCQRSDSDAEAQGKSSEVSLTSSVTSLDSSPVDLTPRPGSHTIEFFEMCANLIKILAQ
# In short: (§2)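 Kinase panel profiling at 1 μM performed by Eurofins KinaseProfiler; percent inhibition reported as mean of two independent experiments.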
# [5] = Toxicity in NOD/SCID BALB/c mouse xenografted with human SiHa cells assessed as toxic effects in kidney at 40 mg/kg, po administered for 48 hrs by hematoxylin and eosin staining method; type: organism-based; conditions: in vivo
# [6] = molecular target: Serine/threonine-protein kinase Nek6 (Homo sapiens) (UniProt Q9HC98); test: Inhibition of recombinant human NEK6 (2 to end residues) at 1 uM using FLAKSFGSPNRAYKK as substrate incubated for 40 mins in presence of [gamma-33P]-ATP by scintillation counting method relative to control
# Sequence of Serine/threonine-protein kinase Nek6 (Homo sapiens) (Q9HC98 whole entry): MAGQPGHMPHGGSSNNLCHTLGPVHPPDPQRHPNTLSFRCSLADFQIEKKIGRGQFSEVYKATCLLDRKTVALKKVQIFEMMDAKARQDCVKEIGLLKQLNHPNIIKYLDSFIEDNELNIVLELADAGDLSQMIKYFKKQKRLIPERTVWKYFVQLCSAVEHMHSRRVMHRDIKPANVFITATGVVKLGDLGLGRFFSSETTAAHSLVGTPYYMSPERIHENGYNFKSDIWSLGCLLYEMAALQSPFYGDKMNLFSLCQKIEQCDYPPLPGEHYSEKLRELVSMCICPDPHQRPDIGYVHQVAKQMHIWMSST
# [7] = tested on: T47D; test: Induction of cell cycle arrest in human T47D cells assessed as decrease in cell accumulation in S phase at 20 to 40 nM incubated for 36 hrs by propidium iodide staining based flow cytometry; type: functional
# In short: (§3)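 Cells were treated with graded concentrations for 36 h, then fixed overnight in 70% ice-cold ethanol at 4°C and resuspended in PBS. Staining used 50 µg/ml PI plus 5 µg/ml RNase at 37°C for 30 min. DNA content was analysed by FACS to give G0/G1, S and G2/M fractions.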
# [8] = tested on: SiHa; test: Induction of cell cycle arrest in human SiHa cells assessed as accumulation in G2/M phase at 40 to 80 nM incubated for 36 hrs by propidium iodide staining based flow cytometry; type: functional; in short: as §3
# [9] = tested on: Macrophage colony-stimulating factor 1 receptor (Homo sapiens), P07333 [Y969C]; test: Inhibition of recombinant human FMS Y969C mutant (538 to end residues) at 1 uM using EEEEYEEEEEEYY as substrate incubated for 40 mins in presence of [gamma-33P]-ATP by scintillation counting method relative to control
# [10] = tested on: SiHa; test: Antitumor activity against human SiHa cells xenografted in NOD/SCID BALB/c mouse assessed as tumor growth inhibition at 10 to 40 mg/kg, po administered for 21 days; type: functional, organism-based
# [11] = molecular target: NUAK family SNF1-like kinase 2 (Homo sapiens) (UniProt Q9H093); test: Inhibition of recombinant human full length NUAK2 at 1 uM using KKKVSRSGLYRSPSMPENLNRPR as substrate incubated for 40 mins in presence of [gamma-33P]-ATP by scintillation counting method relative to control
# Sequence of NUAK family SNF1-like kinase 2 (Homo sapiens) (Q9H093 whole entry): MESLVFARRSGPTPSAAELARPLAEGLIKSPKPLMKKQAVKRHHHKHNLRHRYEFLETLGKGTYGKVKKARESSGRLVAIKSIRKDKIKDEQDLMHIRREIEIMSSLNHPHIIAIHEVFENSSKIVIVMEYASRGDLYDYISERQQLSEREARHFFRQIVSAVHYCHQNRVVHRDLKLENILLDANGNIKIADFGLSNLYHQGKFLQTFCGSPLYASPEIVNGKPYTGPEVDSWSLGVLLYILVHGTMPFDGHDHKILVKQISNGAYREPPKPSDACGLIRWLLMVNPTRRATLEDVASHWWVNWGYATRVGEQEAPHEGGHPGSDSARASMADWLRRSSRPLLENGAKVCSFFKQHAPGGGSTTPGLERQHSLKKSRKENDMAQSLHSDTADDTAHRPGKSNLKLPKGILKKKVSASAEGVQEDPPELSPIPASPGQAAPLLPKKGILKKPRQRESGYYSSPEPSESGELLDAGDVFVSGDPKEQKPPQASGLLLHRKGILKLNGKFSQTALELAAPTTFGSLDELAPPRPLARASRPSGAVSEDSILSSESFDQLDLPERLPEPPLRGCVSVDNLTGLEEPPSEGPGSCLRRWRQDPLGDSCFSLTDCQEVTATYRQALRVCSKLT
# [12] = molecular target: Wee1-like protein kinase 2 (Homo sapiens) (UniProt P0C1S8); test: Inhibition of recombinant human full length WEE1B at 1 uM using LSNLYHQGKFLQTFCGSPLYRRR as substrate incubated for 40 mins in presence of [gamma-33P]-ATP by scintillation counting method relative to control
# In short: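 Single-point inhibition at 1 uM measured in a commercial kinase profiling panel (KinaseProfiler); each value is the mean of two independent experiments.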
# [13] = molecular target: Mitogen-activated protein kinase kinase kinase 10 (Homo sapiens) (UniProt Q02779); test: Inhibition of recombinant human MLK2 (1 to 449 residues) at 1 uM using myelin basic protein as substrate incubated for 40 mins in presence of [gamma-33P]-ATP by scintillation counting method relative to control
# [14] = molecular target: Discoidin domain-containing receptor 2 (Homo sapiens) (UniProt Q16832); test: Inhibition of recombinant human DDR2 (467 to end residues) at 1 uM using KKSRGDYMTMQIG as substrate incubated for 40 mins in presence of [gamma-33P]-ATP by scintillation counting method relative to control; in short: as §2
# Sequence of Discoidin domain-containing receptor 2 (Homo sapiens) (Q16832 whole entry, the tested form may be a part): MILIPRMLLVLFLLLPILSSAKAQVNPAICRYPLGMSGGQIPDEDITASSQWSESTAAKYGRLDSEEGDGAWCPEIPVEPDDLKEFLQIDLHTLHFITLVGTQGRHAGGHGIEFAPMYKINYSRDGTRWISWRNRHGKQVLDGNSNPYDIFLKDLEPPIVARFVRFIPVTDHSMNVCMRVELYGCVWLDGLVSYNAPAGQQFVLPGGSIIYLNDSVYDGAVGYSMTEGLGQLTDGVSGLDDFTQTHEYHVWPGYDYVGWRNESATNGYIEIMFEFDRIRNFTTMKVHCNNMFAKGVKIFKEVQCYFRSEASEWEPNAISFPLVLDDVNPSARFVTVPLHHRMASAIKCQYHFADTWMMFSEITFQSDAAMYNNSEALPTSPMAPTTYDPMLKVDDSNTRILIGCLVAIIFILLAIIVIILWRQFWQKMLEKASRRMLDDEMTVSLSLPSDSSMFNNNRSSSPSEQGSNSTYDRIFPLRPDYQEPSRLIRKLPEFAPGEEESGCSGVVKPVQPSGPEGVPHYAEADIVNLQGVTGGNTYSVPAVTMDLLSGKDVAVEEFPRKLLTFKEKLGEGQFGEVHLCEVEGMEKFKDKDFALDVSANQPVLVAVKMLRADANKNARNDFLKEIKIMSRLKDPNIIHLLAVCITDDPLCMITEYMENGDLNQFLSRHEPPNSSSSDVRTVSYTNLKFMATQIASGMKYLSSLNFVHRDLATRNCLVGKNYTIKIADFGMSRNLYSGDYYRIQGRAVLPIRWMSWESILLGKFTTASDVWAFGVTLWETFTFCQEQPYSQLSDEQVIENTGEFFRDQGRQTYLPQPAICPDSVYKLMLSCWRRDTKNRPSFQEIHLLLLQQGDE
# [15] = molecular target: Mitogen-activated protein kinase kinase kinase 5 (Homo sapiens) (UniProt Q99683); test: Inhibition of recombinant human ASK1 (649 to 946 residues) at 1 uM using myelin ba as substrate incubated for 40 mins in presence of [gamma-33P]-ATP by scintillation counting method relative to control; in short: as §1
# [16] = molecular target: Serine/threonine-protein kinase A-Raf (Homo sapiens) (UniProt P10398); test: Inhibition of recombinant human A-Raf (273 to end residues) at 1 uM using myelin as substrate incubated for 40 mins in presence of [gamma-33P]-ATP by scintillation counting method relative to control; in short: as §2
# Sequence of Serine/threonine-protein kinase A-Raf (Homo sapiens) (P10398 whole entry): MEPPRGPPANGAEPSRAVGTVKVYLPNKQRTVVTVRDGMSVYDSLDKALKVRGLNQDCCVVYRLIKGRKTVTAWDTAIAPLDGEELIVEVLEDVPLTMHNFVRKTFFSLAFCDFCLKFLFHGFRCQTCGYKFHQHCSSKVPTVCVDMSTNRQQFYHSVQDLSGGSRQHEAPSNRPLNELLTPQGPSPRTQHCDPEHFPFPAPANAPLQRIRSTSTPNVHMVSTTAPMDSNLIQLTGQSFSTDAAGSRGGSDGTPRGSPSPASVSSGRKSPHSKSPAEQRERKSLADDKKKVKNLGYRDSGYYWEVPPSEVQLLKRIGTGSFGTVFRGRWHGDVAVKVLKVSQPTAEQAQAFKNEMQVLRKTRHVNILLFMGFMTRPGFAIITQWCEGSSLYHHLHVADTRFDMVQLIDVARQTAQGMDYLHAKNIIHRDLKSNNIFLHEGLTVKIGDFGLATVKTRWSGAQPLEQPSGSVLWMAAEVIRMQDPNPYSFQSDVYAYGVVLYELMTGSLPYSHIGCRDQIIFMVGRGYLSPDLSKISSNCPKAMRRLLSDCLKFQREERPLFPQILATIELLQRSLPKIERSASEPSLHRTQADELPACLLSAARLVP
# [17] = tested on: MDA-MB-231; test: Induction of apoptosis in human MDA-MB-231 cells assessed as decrease in Ki67 expression at 20 to 40 nM incubated for 48 hrs by Western blot analysis; type: functional, cell-based
# In short: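 Cells were treated for 48 h, washed three times with PBS, and lysed in RIPA buffer. Immunoblots used anti-Rb, anti-phospho-Rb, anti-Ki67 and anti-Bcl-2 (each 1:1000), with β-actin as loading control.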
# [18] = tested on: SiHa; test: Induction of apoptosis in human SiHa cells assessed as decrease in Bcl2 expression at 40 to 80 nM incubated for 48 hrs by Western blot analysis; type: functional, cell-based
# In short: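 Cancer cells were exposed to graded concentrations for 48 h, washed three times in PBS and lysed in RIPA buffer. Immunoblots were probed with anti-Rb, anti-phospho-Rb, anti-Ki67 and anti-Bcl-2, each at 1:1000. β-actin served as loading control.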
# [19] = molecular target: Leucine-rich repeat serine/threonine-protein kinase 2 (Homo sapiens) (UniProt Q5S007); test: Inhibition of recombinant human LRRK2 (970 to end residues) at 1 uM using RLGRDKYKTLRQIRQ as substrate incubated for 40 mins in presence of [gamma-33P]-ATP by scintillation counting method relative to control
# [20] = tested on: HeLa; test: Antiproliferative activity against human HeLa cells assessed as reduction in cell viability at 80 nM incubated for 48 hrs by EdU staining based laser scanning confocal microscopy; type: functional
# In short: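 Cells, 5×10^4, were seeded in 24-well plates and treated for 48 h. They were then labeled using an EdU Apollo 488 imaging kit with Hoechst 33342 nuclear stain and imaged by laser scanning confocal microscopy. Percent EdU-positive cells = EdU-positive/Hoechst-stained × 100%.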
SMILES,inhibition [1],inhibition [2],inhibition [3],inhibition [4],Activity [5],inhibition [6],Activity [7],Activity [8],inhibition [9],TGI [10],inhibition [11],inhibition [12],inhibition [13],inhibition [14],inhibition [15],inhibition [16],Activity [17],Activity [18],inhibition [19],inhibition [20]
Cc1ccc(NC(=O)C2(C(=O)Nc3ccc(Nc4ncc(F)c(-c5cc(F)c6nc(C)n(C(C)C)c6c5)n4)cc3)CC2)cc1,0%,5%,0%,40%,Non-Toxic,2%,Active,Active,73%,Active,67%,0%,2%,55%,0%,19%,Active,Active,83%,
COc1cc2nccc(Oc3ccc(NC(=O)C4(C(=O)Nc5ccc(F)cc5)CC4)cc3)c2cc1OC [CABOZANTINIB],,,,,,,,,,,,,,,,,,,,Active
